Experimental data: ChEMBL document CHEMBL5376019, “Design, synthesis and evaluation of 2-phenylpyrimidine derivatives as novel antifungal agents targeting CYP51” (RSC Med Chem, 2024)
In brackets after ≈: the same amount, converted by molar mass.

Columns and labels:
Format in all cases: functional
Candida albicans [1] = assay: Antifungal activity against Candida albicans ATCC SC5314 assessed as fungal growth inhibition
Procedure, shortened: (§1)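 Broth microdilution per NCCLS M27-A3, with fluconazole as positive control. Assay medium was RPMI 1640 buffered with MOPS. Inocula were diluted to 1–5 × 10^3 CFU mL−1 and seeded in 96-well plates. Compounds were dissolved in DMSO and serially diluted in the growth medium. MIC was the read-out.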

Candida albicans [2] = assay: Antifungal activity against Candida albicans CPCC400616 assessed as fungal growth inhibition; procedure, shortened: as §1
Nakaseomyces glabratus = assay: Antifungal activity against clinical isolate Candida glabrata assessed as fungal growth inhibition; procedure, shortened: as §1
Cryptococcus neoformans = assay: Antifungal activity against Cryptococcus neoformans CGMCC 2.3161 assessed as fungal growth inhibition; procedure, shortened: as §1
Pichia kudriavzevii = assay: Antifungal activity against Pichia kudriavzevii GIM 2.1 assessed as fungal growth inhibition; procedure, shortened: as §1
Candida parapsilosis = assay: Antifungal activity against Candida parapsilosis GIM 2.190 assessed as fungal growth inhibition; settings: Lodderomyces parapsilosis; procedure, shortened: as §1
Candida tropicalis = assay: Antifungal activity against Candida tropicalis CGMCC 2.3739 assessed as fungal growth inhibition; procedure, shortened: as §1

| SMILES | MIC (Candida albicans [1]) [µg/mL] | MIC (Candida albicans [2]) [µg/mL] | MIC (Nakaseomyces glabratus) [µg/mL] | MIC (Cryptococcus neoformans) [µg/mL] | MIC (Pichia kudriavzevii) [µg/mL] | MIC (Candida parapsilosis) [µg/mL] | MIC (Candida tropicalis) [µg/mL] |
| --- | --- | --- | --- | --- | --- | --- | --- |
| O=C(NC(Cn1ccnc1)C(=O)c1ccccc1)c1cnc(-c2ccccc2Cl)nc1 (racemic) | 8 (≈ 18.5 µM) | 16 (≈ 37 µM) | > 64 | > 64 | 16 (≈ 37 µM) | 32 (≈ 74.1 µM) | 4 (≈ 9.26 µM) |
| O=C(NC(Cn1ccnc1)C(=O)c1ccccc1)c1noc2c1CCc1ccccc1-2 (configuration not stated) | 8 (≈ 19.4 µM) | 8 (≈ 19.4 µM) | – | – | – | – | 4 (≈ 9.7 µM) |
| CC(C)c1ccc(-c2ncc(C(=O)NC(Cn3ccnc3)C(=O)c3ccccc3)cn2)cc1 (racemic) | > 64 | > 64 | > 64 | > 64 | > 64 | > 64 | > 64 |
| O=C(NC(Cn1ccnc1)C(=O)c1ccccc1)c1ccc(-c2cncnc2)cc1 (racemic) | > 64 | > 64 | > 64 | > 64 | > 64 | > 64 | > 64 |
| O=C(NC(Cn1ccnc1)C(=O)c1ccccc1)c1csc(-c2ccccc2)n1 (racemic) | > 64 | > 64 | > 64 | > 64 | > 64 | > 64 | > 64 |
| O=C(NC(Cn1ccnc1)C(=O)c1ccccc1)c1cnc(-c2ccccc2)nc1 (racemic) | 4 (≈ 10.1 µM) | 16 (≈ 40.3 µM) | 32 (≈ 80.5 µM) | > 64 | 16 (≈ 40.3 µM) | > 64 | 8 (≈ 20.1 µM) |
| COc1ccc(-c2ncc(C(=O)NC(Cn3ccnc3)C(=O)c3ccccc3)cn2)cc1 (racemic) | > 64 | > 64 | > 64 | > 64 | > 64 | > 64 | > 64 |
| O=C(NC(Cn1ccnc1)C(=O)c1ccc(I)cc1)c1cnc(-c2cccc(F)c2)nc1 (racemic) | 1 (≈ 1.85 µM) | 32 (≈ 59.1 µM) | > 64 | > 64 | > 64 | > 64 | > 64 |
| CC(C)c1cccc(-c2ncc(C(=O)NC(Cn3ccnc3)C(=O)c3ccccc3)cn2)c1 (racemic) | > 64 | > 64 | > 64 | > 64 | > 64 | > 64 | > 64 |
| O=C(NC(Cn1ccnc1)C(=O)c1ccccc1)c1cc(-c2ccccc2)on1 (racemic) | 32 (≈ 82.8 µM) | 64 (≈ 166 µM) | > 64 | > 64 | > 64 | > 64 | > 64 |
| O=C(NC(Cn1ccnc1)C(=O)c1ccc(F)cc1)c1cnc(-c2cccc(F)c2)nc1 (racemic) | 16 (≈ 36.9 µM) | > 64 | > 64 | > 64 | > 64 | > 64 | > 64 |
| O=C(NC(Cn1ccnc1)C(=O)c1ccccc1)c1cnc(-c2cccc(Cl)c2)nc1 (racemic) | > 64 | > 64 | > 64 | > 64 | > 64 | > 64 | > 64 |
| O=C(NC(Cn1ccnc1)C(=O)c1ccccc1)c1cnc(-c2ccccc2F)nc1 (racemic) | > 64 | > 64 | > 64 | > 64 | > 64 | > 64 | > 64 |
| O=C(NC(Cn1ccnc1)C(=O)c1ccc(Br)cc1)c1cnc(-c2cccc(F)c2)nc1 (racemic) | 0.5 (≈ 1.01 µM) | 8 (≈ 16.2 µM) | > 64 | > 64 | > 64 | > 64 | 16 (≈ 32.4 µM) |
| O=C(NC(Cn1ccnc1)C(=O)c1ccccc1)c1ccc(-c2cccnc2)cc1 (racemic) | 8 (≈ 20.2 µM) | 32 (≈ 80.7 µM) | > 64 | > 64 | > 64 | > 64 | > 64 |
| O=C(NC(Cn1ccnc1)C(=O)c1ccccc1)c1ccc(-c2ncccn2)cc1 (racemic) | > 64 | > 64 | > 64 | > 64 | > 64 | > 64 | > 64 |
| O=C(NC(Cn1ccnc1)C(=O)c1ccccc1)c1cnc(-c2cccc(C(F)(F)F)c2)nc1 (racemic) | > 64 | > 64 | > 64 | > 64 | > 64 | > 64 | > 64 |
| O=C(NC(Cn1ccnc1)C(=O)c1ccccc1)c1cnc(-c2ccc(Cl)cc2)nc1 (racemic) | 8 (≈ 18.5 µM) | 16 (≈ 37 µM) | > 64 | > 64 | > 64 | > 64 | 4 (≈ 9.26 µM) |
| O=C(NC(Cn1ccnc1)C(=O)c1ccccc1)c1cnc(-c2ccc(Cl)cc2F)nc1 (racemic) | > 64 | > 64 | > 64 | > 64 | > 64 | > 64 | > 64 |

Results, then the compound that gave them:

| MIC (Candida albicans [1]) [µg/mL] | MIC (Candida albicans [2]) [µg/mL] | MIC (Nakaseomyces glabratus) [µg/mL] | MIC (Cryptococcus neoformans) [µg/mL] | MIC (Pichia kudriavzevii) [µg/mL] | MIC (Candida parapsilosis) [µg/mL] | MIC (Candida tropicalis) [µg/mL] | SMILES |
| --- | --- | --- | --- | --- | --- | --- | --- |
| 8 (≈ 20.2 µM) | 16 (≈ 40.4 µM) | > 64 | > 64 | 16 (≈ 40.4 µM) | > 64 | 8 (≈ 20.2 µM) | O=C(NC(Cn1ccnc1)C(=O)c1ccccc1)c1ccc(-c2ccncc2)cc1 (racemic) |
| > 64 | > 64 | > 64 | > 64 | > 64 | > 64 | > 64 | O=C(NC(Cn1ccnc1)C(=O)c1ccccc1)c1cnc(-c2cccc(OC(F)(F)F)c2)nc1 (racemic) |
| > 64 | > 64 | > 64 | > 64 | > 64 | > 64 | > 64 | Cc1ccc(-c2ncc(C(=O)NC(Cn3ccnc3)C(=O)c3ccccc3)cn2)cc1 (racemic) |
| 2 (≈ 4.81 µM) | 8 (≈ 19.3 µM) | 32 (≈ 77 µM) | 32 (≈ 77 µM) | 32 (≈ 77 µM) | 16 (≈ 38.5 µM) | 4 (≈ 9.63 µM) | O=C(NC(Cn1ccnc1)C(=O)c1ccccc1)c1cnc(-c2cccc(F)c2)nc1 (racemic) |
| 1 (≈ 2.22 µM) | 32 (≈ 71.1 µM) | > 64 | > 64 | > 64 | > 64 | > 64 | O=C(NC(Cn1ccnc1)C(=O)c1ccc(Cl)cc1)c1cnc(-c2cccc(F)c2)nc1 (racemic) |
| 16 (≈ 41.5 µM) | > 64 | > 64 | > 64 | > 64 | > 64 | > 64 | O=C(NC(Cn1ccnc1)C(=O)c1ccccc1)c1ccc(-c2ccoc2)cc1 (racemic) |
| > 64 | > 64 | > 64 | > 64 | > 64 | > 64 | > 64 | CC(C)(C)c1cccc(-c2ncc(C(=O)NC(Cn3ccnc3)C(=O)c3ccccc3)cn2)c1 (racemic) |
| > 64 | > 64 | > 64 | > 64 | > 64 | > 64 | > 64 | CC(C)(C)c1ccc(-c2ncc(C(=O)NC(Cn3ccnc3)C(=O)c3ccccc3)cn2)cc1 (racemic) |
| > 64 | > 64 | > 64 | > 64 | > 64 | > 64 | > 64 | O=C(NC(Cn1ccnc1)C(=O)c1ccccc1)c1ccc(-c2ccccc2)cn1 (racemic) |
